Measurements gathered from unrelated publications.
Melanocortin receptor 5: Melanocortin receptor 5 (Mus musculus, UniProt P41149)
rep main protease: Replicase polyprotein 1ab, main protease (rep, Severe acute respiratory syndrome-related coronavirus, UniProt P0C6X7)

SMILES	target	assay	conditions	quantity	value
C[C@@H]1NC(=O)[C@H](CC(N)=O)NC(=O)[C@H](Cc2ccccc2)NC(=O)[C@H](Cc2cccc3ccccc23)NC(=O)[C@H](CCCNC(=N)N)NC(=O)[C@@H]2CCCN2C(=O)[C@H]2CCCN2C(=O)[C@H](Cc2ccccc2)NC1=O	Melanocortin receptor 5	reporter gene, agonist		EC50	> 100 µM
O=C1c2c(O)cc(O)cc2O[C@H](c2cc(O)c(O)c(O)c2)[C@H]1O	rep main protease	enzyme activity, inhibitor		IC50	4.58 µM
[Hg+2]	rep main protease	enzyme activity, inhibitor		Ki	0.5 µM
C[C@@H]1NC(=O)[C@H](CCCN)NC(=O)[C@H](Cc2ccccc2)NC(=O)[C@H](Cc2ccccc2)NC(=O)[C@H](CCCNC(=N)N)NC(=O)[C@@H]2CCCN2C(=O)[C@H]2CCCN2C(=O)[C@H](Cc2ccccc2)NC1=O	Melanocortin receptor 5	reporter gene, agonist		EC50	> 100 µM
Clc1cccc(N2CCNCC2)c1Cl	Muscarinic acetylcholine receptor M4 (CHRM4, Homo sapiens, UniProt P08173)	ligand displacement, radioligand	cell membranes	Ki	> 63.1 µM
COc1ccc(-c2nsc(NC(=O)[C@@H]3C[C@H]3C)c2C)cc1	Metabotropic glutamate receptor 1 (GRM1, Homo sapiens, UniProt Q13255)	calcium signal, antagonist		IC50	0.0089 µM
CN[C@]1(c2ccccc2Cl)CCCCC1=O	Ferritin light chain (FTL, Equus caballus, UniProt P02791)	cell-free assay, fluorescence		Kd	42 µM
O=C(O)[C@H]1O[C@@H](Oc2cc3oc(-c4ccccc4)cc(=O)c3c(O)c2O)[C@H](O)[C@@H](O)[C@@H]1O	rep main protease	enzyme activity, inhibitor		IC50	101 µM
CN1CCC(C(c2ccccc2)c2ccccc2)CC1	Histamine H1 receptor (HRH1, Homo sapiens, UniProt P35367)	cell-free assay, radioligand		Ki	0.0251 µM
